Only some compounds are listed: those with a hit (about 1.5% of all), similar ones and a draw of the others.
CCR6 antagonist = antagonists of human CCR6 receptor. hit rate 0.49% among 340,000. CHO-K1 CCR6 PathHunter beta-arrestin, luminescence, CCL20-stimulated. inhibition, % at 20 µM. P51684;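 active = compounds whose inhibition of the agonist-driven luminescence signal at 20 µM reaches about 50%, limit read from the data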;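 also: cells stimulated with CCL20 at 14 nM final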
EBI2 block = antagonists of human EBI2 receptor. P32249. EBI2 beta-arrestin recruitment, luminescence, 7a,25-OHC stimulated. inhibition, % at 5 µM. hit rate 0.81% among 360,000. AID 651636; in the data active = inhibition above about 38%;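 also: enzyme fragment complementation signal reports receptor beta-arrestin coupling in cells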
APJ ag = agonists of human APJ apelin receptor; P35414; CHO-K1 APJ PathHunter beta-arrestin, luminescence; 0% DMSO wells, 100% apelin; activation, % at 20 µM; hit rate 0.11% among 330,000; AID 2520;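 active = activation more than six SD over the plate average, tested at 20 µM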
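Test system: CHO-K1 APJ beta-arrestin complementation cell line. Amount: cell density 1000 per well. Controls: DMSO negative, 10 nM Apelin-13 positive. Signal: luminescent beta-gal fragment complementation, chemiluminescent substrate. Read-out basis: agonist-driven arrestin binding to APJ. Timing: compound stimulation 90 min at 25 °C, detection 60 min.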
CXCR6 inh = CXCR6 (human) receptor inhibition; O00574; CHO-K1 PathHunter CXCR6 beta-arrestin, luminescence; inhibition, % at 20 µM; hit rate 0.36% among 360,000; AID 602244; in the data active = inhibition above about 34%, passing the limit was not always enough;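 also: antagonist mode with CXCL16 agonist at 10 nM final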
Target sequence (O00574 whole entry, looked up): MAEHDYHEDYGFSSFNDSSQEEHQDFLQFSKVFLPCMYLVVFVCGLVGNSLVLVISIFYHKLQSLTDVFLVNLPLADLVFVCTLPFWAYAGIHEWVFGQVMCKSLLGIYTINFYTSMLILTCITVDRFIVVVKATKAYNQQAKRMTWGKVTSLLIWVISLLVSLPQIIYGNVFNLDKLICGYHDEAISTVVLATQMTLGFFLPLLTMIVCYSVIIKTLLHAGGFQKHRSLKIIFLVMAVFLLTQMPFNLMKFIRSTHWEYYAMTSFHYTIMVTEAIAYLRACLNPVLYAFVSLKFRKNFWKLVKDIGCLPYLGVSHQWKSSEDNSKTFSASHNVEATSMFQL
APJ antag = antagonists of human APJ apelin receptor; P35414; CHO-K1 APJ beta-arrestin complementation, luminescence; inhibition, % at 20 µM; hit rate 0.32% among 330,000;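 active = inhibition above about 40% at 20 µM, limit read from the data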;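 also: cells challenged with 10 nM apelin-13 agonist together with compound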
Hits are given with their value.

What do the screens show for `COc1ccccc1/C=C1\SC(=S)N(C(C(=O)O)c2ccccc2)C1=O` (stereo not given)?
CCR6 antagonist: inactive; EBI2 block: inactive; APJ ag: inactive; CXCR6 inh: inactive; APJ antag: inactive

What do the screens show for `COc1ccc(N=C2S/C(=C\c3ccc(Cl)c([N+](=O)[O-])c3)C(=O)N2CCN(C)C)cc1`?
CCR6 antagonist: inactive; EBI2 block: 62; APJ ag: inactive; CXCR6 inh: inactive; APJ antag: inactive

What do the screens show for `O=[N+]([O-])c1cc(Cc2ccccc2)cc(C=Nc2ccc(N3CCOCC3)cc2)c1O`?
CCR6 antagonist: 55; EBI2 block: inactive; CXCR6 inh: 43

What do the screens show for `O=C(N/N=C/c1ccncc1)C1CC1(c1ccccc1)c1ccccc1` (stereo not given)?
CCR6 antagonist: inactive; EBI2 block: inactive; APJ ag: inactive; CXCR6 inh: inactive; APJ antag: inactive

Results for CCCOc1c(Br)cc(C(=O)OCc2cc(=O)n3ccsc3n2)cc1OC ?
CCR6 antagonist: inactive; EBI2 block: inactive; CXCR6 inh: inactive

What do the screens show for `COc1cccc(C(=O)NC(=S)Nc2ccc([N+](=O)[O-])cc2C)c1`?
CCR6 antagonist: inactive; EBI2 block: inactive; APJ ag: inactive; CXCR6 inh: inactive; APJ antag: inactive

Results for O=C(NCCOc1ccccc1)c1cc([N+](=O)[O-])ccc1N1CCOCC1 ?
CCR6 antagonist: inactive; EBI2 block: 59; APJ ag: inactive; CXCR6 inh: inactive; APJ antag: inactive

How did CCn1c(O)c(N=NC(=S)NCC2CCCO2)c2ccccc21 (stereo not given) do in these assays?
CCR6 antagonist: 66; EBI2 block: inactive; APJ ag: inactive; CXCR6 inh: 47; APJ antag: inactive

Results for CN1CCN(c2ccc(NC(=O)COc3ccccc3[N+](=O)[O-])cc2)CC1 ?
CCR6 antagonist: inactive; EBI2 block: inactive; APJ ag: inactive; CXCR6 inh: inactive; APJ antag: inactive

How did CC1=C(C(=O)OCc2ccccc2)C(c2ccccc2)NC(=O)N1 (stereo not given) do in these assays?
CCR6 antagonist: inactive; EBI2 block: inactive; APJ ag: inactive; CXCR6 inh: inactive; APJ antag: inactive

How did Brc1ccc(N/N=C(/N=Nc2nn[nH]n2)c2ccccc2)cc1 do in these assays?
CCR6 antagonist: 51.6; EBI2 block: inactive; APJ ag: inactive; CXCR6 inh: inactive; APJ antag: inactive

Results for CCOC(=O)[C@]12CCCC=C1N(Cc1ccccc1)C(=O)[C@H](CC(=O)NCc1cccc3ccccc13)C2 ?
EBI2 block: inactive

What do the screens show for `CC(=O)N1CCn2c3c(c(=O)c4cc(C)ccc42)CCC31` (stereo not given)?
CCR6 antagonist: inactive; EBI2 block: inactive; APJ ag: inactive; CXCR6 inh: inactive; APJ antag: 40

Results for Cc1cc(N2CCN(C)CC2)ccc1NC(=O)c1c2c(nc3ccccc13)CCN(Cc1ccccc1)C2 ?
CCR6 antagonist: inactive; EBI2 block: inactive; APJ ag: 16; CXCR6 inh: inactive; APJ antag: inactive

How did CC(C)C1C(=O)N(Cc2cn(Cc3ccco3)nn2)CCS(=O)(=O)N1Cc1ccc(-c2ccc(F)cc2)cc1 (stereo not given) do in these assays?
EBI2 block: inactive; CXCR6 inh: inactive

What do the screens show for `O=C(NCc1ccncc1)[C@@H]1CCCN1C(=O)[C@H]1CCCN1C(=O)c1ccccc1`?
EBI2 block: inactive; CXCR6 inh: inactive

What do the screens show for `Cc1cc(NC(=O)c2ccc([N+](=O)[O-])cc2Cl)ccc1NC(=O)c1ccco1`?
CCR6 antagonist: inactive; EBI2 block: inactive; CXCR6 inh: inactive; APJ antag: inactive

How did CCOC(=O)c1c(N2C(=O)C=CC2=O)sc(C)c1C do in these assays?
EBI2 block: inactive; APJ ag: inactive; CXCR6 inh: 61; APJ antag: inactive

How did CN(Cc1ccccc1)S(=O)(=O)c1ccc(NC(=S)NC(=O)C2CCCCC2)cc1 do in these assays?
CCR6 antagonist: 51; EBI2 block: inactive; APJ ag: inactive; CXCR6 inh: inactive; APJ antag: inactive

What do the screens show for `Cc1cc(C)c2c(=O)n(CC(=O)Nc3cccc(Cl)c3C)sc2n1`?
CCR6 antagonist: inactive; EBI2 block: inactive; APJ ag: inactive; CXCR6 inh: 80; APJ antag: inactive

What do the screens show for `CC[C@H](C)[C@@H](CO)NC(=O)[C@H]1O[C@@H](n2ccc(=O)[nH]c2=O)[C@H](O)[C@@H]1O`?
EBI2 block: inactive; CXCR6 inh: inactive

How did Cc1ccc(S(=O)(=O)NC2=C(N3CCN(Cc4ccccc4)CC3)C(=O)c3ccccc3C2=O)cc1 do in these assays?
CCR6 antagonist: 54; EBI2 block: inactive; APJ ag: inactive; CXCR6 inh: inactive; APJ antag: inactive

How did COc1ccc2nc(C)cc(N/N=C/c3ccccc3)c2c1 do in these assays?
CCR6 antagonist: inactive; EBI2 block: inactive; APJ ag: inactive; CXCR6 inh: inactive; APJ antag: inactive

Results for COc1cc(/C=C2\NC(=S)N(C)C2=O)ccc1O ?
CCR6 antagonist: inactive; EBI2 block: inactive; APJ ag: inactive; CXCR6 inh: inactive; APJ antag: inactive

How did CCO[C@@H]1OC(C(=O)N2CCN(Cc3ccccc3)CC2)=C[C@H](c2ccc(Br)cc2)[C@H]1CCCO do in these assays?
CCR6 antagonist: 58; EBI2 block: inactive; APJ ag: inactive; CXCR6 inh: 48; APJ antag: inactive

Results for CCCCC(CC)CN=C(N)NC(N)=NCCCCCCN=C(N)NC(N)=NCC(CC)CCCC (stereo not given) ?
CCR6 antagonist: 79; EBI2 block: inactive; APJ ag: inactive; CXCR6 inh: 90; APJ antag: inactive

How did Cc1ccc(C2=NOC(=O)/C2=C\c2ccccc2)cc1 do in these assays?
CCR6 antagonist: inactive; EBI2 block: inactive; APJ ag: inactive; CXCR6 inh: inactive; APJ antag: inactive

What do the screens show for `Cc1ccc(-n2sc3ccccc3c2=O)cc1`?
CCR6 antagonist: 52; EBI2 block: inactive; APJ ag: inactive; CXCR6 inh: inactive; APJ antag: inactive

Results for N#C/C(=C(/O)c1ccc([N+](=O)[O-])s1)c1nc2ccccc2[nH]1 ?
CCR6 antagonist: 63; EBI2 block: inactive; APJ ag: inactive; CXCR6 inh: inactive; APJ antag: inactive

How did CCN(CC)CCN1C(=O)/C(=C\c2ccc(Cl)c([N+](=O)[O-])c2)SC1=Nc1ccc(OC)cc1 do in these assays?
CCR6 antagonist: inactive; EBI2 block: 73; APJ ag: inactive; CXCR6 inh: inactive; APJ antag: inactive

Results for Cc1cc(C)c(C#N)c(OCC2CCCO2)n1 (stereo not given) ?
EBI2 block: inactive; CXCR6 inh: inactive

What do the screens show for `COc1cc(OC)cc(C(=O)NCC(=O)NCc2ccccn2)c1`?
CCR6 antagonist: inactive; EBI2 block: inactive; APJ ag: inactive; CXCR6 inh: inactive; APJ antag: inactive

What do the screens show for `N#C/C(=C(/O)c1ccc(Br)s1)c1nc2ccccc2[nH]1`?
CCR6 antagonist: inactive; EBI2 block: inactive; APJ ag: inactive; CXCR6 inh: inactive; APJ antag: inactive

Source: PubChem BioAssay (Sanford-Burnham Center for Chemical Genomics)
